# Experimental data taken from PubChem BioAssay.
# Activity calls are given as the source filed them.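 How the source made its calls, unless noted: active means viability at or under a set limit in both replicates, limit being median viability minus 3 SD (cut at about 48% in these data, passing the limit was not always enough); inconclusive means at or under the limit in just one replicate; inactive means at or above the limit in both replicates.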
# Tests used:
# [1] = reduced viability of SK-BR-3 breast cancer cells – cell-based, 24 h, human, pilot screen (AID 572;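 active means viability at or below 10% of carrier control in both of two separate runs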;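 further: compound exposure lasted between 18 and 24 h rather than exactly 24 h; 100% = carrier-treated control wells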); settings: SK-BR-3 viability, CellTiter-Glo luminescence, at 10 µM, stronger effect = lower value
# [2] = HUVEC growth inhibition – cell-based, human, primary screen (AID 575;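 active means viability at or below 30% in both replicate assays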;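 further: 100% = median of untreated cell wells with 0.1% DMSO on each plate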); settings: HUVEC proliferation, CellTiter-Glo luminescence, 72 h; at 10 µM; stronger effect = lower value
# Summary of the method: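 Test system – primary HUVEC, no more than 12 passages · Dosing – one dose, 10 µM final, 0.1% DMSO · Times – 72 h treatment at 37 °C · Measured by – ATP-based CellTiter-Glo luminescent read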
# [3] = H69AR cell proliferation blockers – human, duplicate replicates, primary screen (AID 580); settings: H69AR lung tumor cells viability, ATP luminescence, 72 h; at 10 µM; stronger effect = lower value;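 further: 100% = mean luminescence of untreated wells and 0% = no signal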
# [4] = MRP1 drug-resistance reversers in H69AR cells – cell-based, doxorubicin co-treatment, pilot screen (AID 601;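 active means viability loss from added drug above about 55%, and viability with drug at most 40%, in both replicates, limit read from the data, passing the limit was not always enough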); settings: CellTiter-Glo, 72 h, at 10 µM; for differential viability (reversal): stronger effect = higher value
# [5] = yeast transport mutant growth inhibition pilot in 384-well plates, post-Golgi transport modulator project (AID 636; in the data active means inhibition above about 31%); settings: absorbance 615 nm, about 18 h, stronger effect = higher value
# [6] = growth suppression of yeast trafficking mutant, preliminary HTS, modulators of trafficking downstream of Golgi apparatus project, 1536-format plate, OD 615 nm (AID 637; in the data active means inhibition above about 30%); settings: yeast transport mutant growth, absorbance 615 nm, 18 h; stronger effect = higher value
# [7] = H69AR cells + 2 uM doxorubicin, measured here: viability with 2 uM doxorubicin, stronger effect = lower value
# [8] = H69AR cells, compound alone cytotoxicity
Compound,viability [1],viability [2],viability [3],differential viability (reversal) ([4]; H69AR cells + 2 uM doxorubicin),"viability [4, 7]","viability [4, 8]",inhibition [5],inhibition [6]
COCCCNCC(=O)Nc1ccc(OC(F)(F)F)cc1,102% (inactive),113% (inactive),98.5% (inactive),13% (inactive),85.5%,98.5%,-9.2% (inactive),-5.82% (inactive)
N#CCc1ccc(NC(=O)Nc2cccc(Cl)c2)cc1,88% (inactive),76.9% (inactive),92.5% (inactive),-12.1% (inactive),105%,92.5%,-6.44% (inactive),2.73% (inactive)
N#CCOc1nc(N2CCOCC2)nc(N2CCOCC2)n1,99% (inactive),96.6% (inactive),90.8% (inactive),-0.985% (inactive),91.8%,90.8%,-7.3% (inactive),-2.73% (inactive)
Cc1ccc(OCC(O)Cn2c(NCCc3ccccc3)nc3c2c(=O)[nH]c(=O)n3C)cc1 (centres undefined),60% (inactive),88.8% (inactive),93.9% (inactive),-5.09% (inactive),99%,93.9%,-3.97% (inactive),-1.27% (inactive)
Cc1ccccc1C(=O)NC1CCN(Cc2nnnn2CCc2ccccc2)CC1,124% (inactive),112% (inactive),86.8% (inactive),-4.45% (inactive),91.3%,86.8%,-5.19% (inactive),7.05% (inactive)
O=C(c1ccco1)N1CCN(c2nc(C(F)(F)F)nc3c2nnn3Cc2ccccc2)CC1,133% (inactive),69.2% (inactive),73.3% (inactive),-2.53% (inactive),75.8%,73.3%,-9.45% (inactive),-0.16% (inactive)
COc1ccccc1N1CCN(c2cc(N3CCCC3)nc(C)n2)CC1,75% (inactive),91.8% (inactive),87.8% (inactive),-3.8% (inactive),91.6%,87.8%,-2.6% (inactive),-2% (inactive)
CCOC(=O)C1=C(N)OC2=C(C(=O)CC(C)(C)C2)C1c1ccco1 (centres undefined),90% (inactive),97.3% (inactive),87.8% (inactive),3.79% (inactive),84%,87.8%,1.04% (inactive),3.28% (inactive)
CCOC(=O)N1CCN(C(=O)CN(Cc2ccccc2)S(=O)(=O)c2ccc(OC)c(C)c2)CC1,106% (inactive),102% (inactive),94.7% (inactive),-7.75% (inactive),102%,94.7%,-0.13% (inactive),-3.45% (inactive)
CC(=O)Nc1nc2c(c3c1c(=O)oc1ccccc13)CC(C)CC2 (centres undefined),123% (inactive),85.1% (inactive),92.1% (inactive),4.96% (inactive),87.1%,92.1%,-1.04% (inactive),-2.79% (inactive)
Cc1nnc(NC(=O)C2CCCO2)s1 (centres undefined),90% (inactive),105% (inactive),96.4% (inactive),-10.5% (inactive),107%,96.4%,-2.47% (inactive),-0.91% (inactive)
COc1ccc(Cn2c(N)c(C#N)c3nc4ccccc4nc32)cc1OC,95% (inactive),100% (inactive),99.5% (inactive),12.6% (inactive),86.9%,99.5%,-6.58% (inactive),0.48% (inactive)
Clc1ccc(Cl)c(-c2nn3c(Cn4cnc5ccccc54)nnc3s2)c1,78% (inactive),98.5% (inactive),102% (inactive),6.11% (inactive),96%,102%,-6.3% (inactive),-0.18% (inactive)
COc1ccc2c(c1)c(CC(=O)OCC(=O)O)c(C)n2C(=O)c1ccc(Cl)cc1,133% (inactive),66.8% (inactive),96.2% (inactive),5.33% (inactive),90.9%,96.2%,-5.06% (inactive),-0.67% (inactive)
CCOC(=O)c1cnc(-n2nc(C)cc2C)nc1N1CC(C)OC(C)C1 (centres undefined),127% (inactive),105% (inactive),86.1% (inactive),9.65% (inactive),76.4%,86.1%,-3.47% (inactive),0.73% (inactive)
CCC(c1nnc(SCC(=O)Nc2ccc(C(=O)Nc3ccccc3OC)cc2)o1)N(C)C (centres undefined),65% (inactive),96.7% (inactive),107% (inactive),7.67% (inactive),99%,107%,-6.3% (inactive),-2.18% (inactive)
CCOCC(O)CS(=O)Cc1ccccc1 (centres undefined),111% (inactive),113% (inactive),98.5% (inactive),22.1% (inactive),76.4%,98.5%,-6.67% (inactive),-4.55% (inactive)

Compound,viability [1],viability [2],viability [3],differential viability (reversal) ([4]; H69AR cells + 2 uM doxorubicin),"viability [4, 7]","viability [4, 8]",inhibition [5],inhibition [6]
O=C(O)C(c1ccccc1)N1CCCC1 (centres undefined),106% (inactive),102% (inactive),95.9% (inactive),16.4% (inactive),79.5%,95.9%,-5.6% (inactive),-3.64% (inactive)
COC(=O)C1(C)NC(c2cccs2)C2C(=O)N(c3ccccc3F)C(=O)C21 (centres undefined),80% (inactive),96.3% (inactive),99.3% (inactive),4.93% (inactive),94.4%,99.3%,-0.27% (inactive),-0.48% (inactive)
Cn1nnnc1SCC1=C(C(=O)O)N2C(=O)[C@@H](NC(=O)[C@H](O)c3ccccc3)[C@H]2SC1,132% (inactive),82.9% (inactive),99.2% (inactive),2.56% (inactive),96.6%,99.2%,-1.3% (inactive),0.33% (inactive)
O=C1c2ccccc2NC2CCCCCN12 (centres undefined),108% (inactive),92.9% (inactive),100% (inactive),10.3% (inactive),89.8%,100%,-2.34% (inactive),1.48% (inactive)
COC(=O)Cn1cnc2sc(C)c(S(=O)(=O)N3CCC(C)CC3)c2c1=O,85% (inactive),98.4% (inactive),91.3% (inactive),-5.84% (inactive),97.1%,91.3%,-1.64% (inactive),-0.91% (inactive)
CCCCN1CN(S(=O)(=O)c2cccs2)c2nc3ccccc3nc21,97% (inactive),109% (inactive),83.7% (inactive),-5.09% (inactive),88.8%,83.7%,-10.1% (inactive),-4.18% (inactive)
CSc1nnc(-c2ccccc2)n1C,121% (inactive),102% (inactive),102% (inactive),6.17% (inactive),95.5%,102%,-8.36% (inactive),-0.55% (inactive)
Cc1cc(NC(=O)CSc2nc(CCC3CCCC3)nc3ccccc23)no1,92% (inactive),92.2% (inactive),22.3% (active),-1.14% (inactive),23.4%,22.3%,-2.86% (inactive),-5.08% (inactive)
COC(=O)CSc1nnc(-c2ccc(OC)cc2OC)o1,77% (inactive),93.1% (inactive),109% (inactive),16.5% (inactive),92.8%,109%,-2.67% (inactive),-5.64% (inactive)
O=C(NCCCN1CCOCC1)c1cc(-c2ccc(Cl)cc2)on1,88% (inactive),103% (inactive),94.1% (inactive),15.9% (inactive),78.2%,94.1%,-6.8% (inactive),0.55% (inactive)
CN(c1ccc(OCc2nnc(-c3ccccc3)o2)cc1)S(=O)(=O)c1ccccc1,99% (inactive),96.6% (inactive),82.9% (inactive),2.42% (inactive),80.5%,82.9%,-7.7% (inactive),-5.45% (inactive)
CCOC(=O)C(C)C1(O)c2ccccc2-c2ncccc21 (centres undefined),91% (inactive),98.6% (inactive),102% (inactive),13% (inactive),88.6%,102%,-5.81% (inactive),1.27% (inactive)
Cc1c(Cl)cccc1Nc1ccccc1C(=O)O,108% (inactive),56.7% (inactive),111% (inactive),9% (inactive),102%,111%,-1.17% (inactive),5.33% (inactive)
CCCC1c2ccc(C)n2CCN1C(=O)Nc1ccccc1Cl (centres undefined),92% (inactive),92.2% (inactive),93.5% (inactive),6.95% (inactive),86.6%,93.5%,2.73% (inactive),8.2% (inactive)
O=C(CSc1nc(N2CCCCC2)nc(N2CCCCC2)n1)Nc1nccs1,123% (inactive),85.4% (inactive),77.3% (inactive),4.8% (inactive),72.5%,77.3%,-2.21% (inactive),-7.21% (inactive)
CCc1ccc(NC(=O)CS(=O)CC(=O)NC(C)CCc2ccco2)cc1 (centres undefined),120% (inactive),93.1% (inactive),106% (inactive),11.5% (inactive),94.3%,106%,-1.56% (inactive),-4.59% (inactive)
